# Measurements of several laboratories.
# Target: Vascular endothelial growth factor receptor 2 (KDR, Homo sapiens, UniProt P35968)
# Observed: enzyme activity
# Action: inhibitor
Structure (SMILES),assay,setting,remaining activity [%]
CCN(CC)c1ccc(C2=NNC(=O)CC2C)cc1[N+](=O)[O-] (stereo not shown),,10 µM,99
COc1ccc(C=NNC(=O)c2sc(Nc3ccccc3)c(C(=O)Nc3ccc(OC)cc3)c2NC(C)=O)cc1,,0.1 µM,79.4
O=C(Nc1cnn(-c2csc(C(=O)NC3COC3)c2)c1)Nc1ccccc1Cl,,5 µM,95.2
COc1ccc(NC(=O)c2c(Nc3ccccc3)sc(C#N)c2NC(=O)CNc2ccc(Cl)cc2)cc1,,100 µM,16.5
Cc1cnc(NC2CCOCC2)nc1-n1cnc(C(=O)NC(CN)c2cc(F)cc(Cl)c2)c1 (stereo not shown),radiometric,1 µM,85
O=C(Nc1cnn(-c2csc(C(=O)NC3COC3)c2)c1)Nc1c(F)cccc1Cl,,5 µM,88.3
CC(C)(C)c1nc(-c2cccc(NS(=O)(=O)c3c(F)cccc3F)c2F)c(-c2ccnc(N)n2)s1,radiometric,1 µM,82
Cc1[nH]c(/C=C2\C(=O)Nc3ccc(F)cc32)c(C)c1C(=O)N[C@H]1CCN(C(=O)N(C)C)C1,,0.1 µM,10
CCCOc1ccc(OC)c(F)c1C(=O)c1ccc(C(=O)N[C@@H]2CNC[C@H]2NC(=O)c2ccc3[nH]ncc3c2)cc1,,10 µM,74
CC(C)(O)[C@H]1CC[C@H](Nc2ccc3ncc(-c4cccc(C(F)(F)F)c4)n3n2)CC1,,1 µM,91.5
CC(C)(C)c1nc2c(s1)c1nc(N)ncc1c1ccc(NS(=O)(=O)c3c(F)cccc3F)c(F)c12,radiometric,1 µM,95
COc1ccc(NC(=O)c2c(Nc3ccccc3)sc(C#N)c2NC(=O)CNc2ccc([N+](=O)[O-])cc2)cc1,,0.1 µM,86.1
COc1cc(Cl)c(C(=O)N[C@@H](CN[C@H]2CC[C@@H](N)CC2)Cc2ccc(C#N)cc2)cc1-c1ccc(CN[C@H](C)c2ccc(C)cc2)o1,,1 µM,82
